Source: ChEMBL document CHEMBL1149868, “Synthesis and in vitro anti-leishmanial activity of 1-[5-(5-nitrofuran-2-yl)-1,3,4-thiadiazol-2-yl]- and 1-[5-(5-nitrothiophen-2-yl)-1,3,4-thiadiazol-2-yl]-4-aroylpiperazines” (Bioorg Med Chem, 2008)
The source made the active and inactive calls. The calls are words filed in the database; no cut-off is given here.

How the values were obtained:
[1] = Cytotoxicity against mouse macrophages assessed as cell death at 11.69 uM after 24 hrs by MTT colorimetric assay; assay type: cell-based; settings: macrophage
[2] = Partition coefficient, log p of the compound; assay type: physicochemical; settings: octanol/water
[3] = system: Leishmania major; test: Antileishmanial activity against Leishmania major amastigotes assessed as decrease in infectivity in mouse macrophages after 24 hrs; assay type: functional, organism-based
[4] = system: Leishmania major; test: Antileishmanial activity against Leishmania major MRHO/IR/75/ER amastigotes by Giemsa staining
[5] = system: Leishmania major; test: Antileishmanial activity against Leishmania major amastigotes in mouse macrophages assessed as decrease in infectivity index after 24 hrs; assay type: functional, organism-based
[6] = system: Leishmania major; test: Antileishmanial activity against Leishmania major MRHO/IR/75/ER promastigotes by MTT assay; assay type: functional, organism-based
How it was run: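 L. major MRHO/IR/75/ER promastigotes from early log phase, 2×10^6/mL, in phenol red free RPMI 1640 with 10% FBS, 2 mM glutamine, pH ~7.2 and antibiotics. Exposed to serial drug dilutions for 24 h at 25 °C. MTT (0.5 mg/mL) added for 4 h at 37 °C, pellet dissolved in DMSO, A492 read. Two or more independent experiments in triplicate; IC50 by linear regression, means ± SD.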

[7] = Cytotoxicity against mouse macrophages assessed as cell death at 13.19 uM after 24 hrs by MTT colorimetric assay; assay type: cell-based; settings: macrophage
[8] = Cytotoxicity against mouse macrophages assessed as cell death at 25 uM after 24 hrs by MTT colorimetric assay; assay type: cell-based; settings: macrophage
[9] = Cytotoxicity against mouse macrophages assessed as cell death at 11.75 uM after 24 hrs by MTT colorimetric assay; assay type: cell-based; settings: macrophage
[10] = Cytotoxicity against mouse macrophages assessed as cell death at 24.69 uM after 24 hrs by MTT colorimetric assay; assay type: cell-based; settings: macrophage
[11] = Cytotoxicity against mouse macrophages assessed as cell death at 26.22 uM after 24 hrs by MTT colorimetric assay; assay type: cell-based; settings: macrophage
[12] = Cytotoxicity against mouse macrophages assessed as cell death at 23.78 uM after 24 hrs by MTT colorimetric assay; assay type: cell-based; settings: macrophage
[13] = Cytotoxicity against mouse macrophages assessed as cell death at 24.11 uM after 24 hrs by MTT colorimetric assay; assay type: cell-based; settings: macrophage
[14] = Cytotoxicity against mouse macrophages assessed as cell death at 28.26 uM after 24 hrs by MTT colorimetric assay; assay type: cell-based; settings: macrophage
[15] = Cytotoxicity against mouse macrophages assessed as cell death at 30 uM after 24 hrs by MTT colorimetric assay; assay type: cell-based; settings: macrophage
How it was run: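 Mouse peritoneal macrophages were seeded at 2×10^5 cells/well and allowed to adhere. Medium was then replaced with compound-containing medium and cells were incubated 24 h at 37 °C in humidified 5% CO2. Controls received medium plus DMSO. Viability was read by MTT. % cell death = (control viability − treated viability)/control viability. Values are means ± SD.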

[16] = Cytotoxicity against mouse macrophages assessed as cell death at 19.18 uM after 24 hrs by MTT colorimetric assay; assay type: cell-based; settings: macrophage
[17] = Cytotoxicity against mouse macrophages assessed as cell death at >50 uM after 24 hrs by MTT colorimetric assay; assay type: cell-based; settings: macrophage
[18] = Cytotoxicity against mouse macrophages assessed as cell death at 10.73 uM after 24 hrs by MTT colorimetric assay; assay type: cell-based; settings: macrophage
[19] = Cytotoxicity against mouse macrophages assessed as cell death at 13.11 uM after 24 hrs by MTT colorimetric assay; assay type: cell-based; settings: macrophage
[20] = Cytotoxicity against mouse macrophages assessed as cell death at 34.44 uM after 24 hrs by MTT colorimetric assay; assay type: cell-based; settings: macrophage

Row | Compound | logP [2] | Activity [3] | Activity [4] | Activity [5] | IC50 [6] | other results
1 | O=C(c1ccccc1)N1CCN(c2nnc(-c3ccc([N+](=O)[O-])o3)s2)CC1 | 2.17 | Active | Active | Active | 11.7 µM | Activity [1]: 7.1%
2 | O=C(c1cccc(Cl)c1)N1CCN(c2nnc(-c3ccc([N+](=O)[O-])o3)s2)CC1 | 1.95 | Active | Active | Active | 13.2 µM | Activity [7]: 9.7%
3 | O=C(c1ccccc1)N1CCN(c2nnc(-c3ccc([N+](=O)[O-])s3)s2)CC1 | 2.52 |  |  |  | 25 µM | Activity [8]: 8.9%
4 | O=C(c1ccc(Cl)s1)N1CCN(c2nnc(-c3ccc([N+](=O)[O-])o3)s2)CC1 | 1.92 | Active | Active | Active | 11.8 µM | Activity [9]: 7.6%
5 | O=C(c1ccc(Br)s1)N1CCN(c2nnc(-c3ccc([N+](=O)[O-])s3)s2)CC1 | 2.57 |  |  |  | 24.7 µM | Activity [10]: 9.2%
6 | O=C(c1ccc(Cl)cc1)N1CCN(c2nnc(-c3ccc([N+](=O)[O-])o3)s2)CC1 | 1.95 |  |  |  | 26.2 µM | Activity [11]: 9.7%
7 | O=C(c1ccc(Cl)s1)N1CCN(c2nnc(-c3ccc([N+](=O)[O-])s3)s2)CC1 | 2.27 |  |  |  | 23.8 µM | Activity [12]: 9.8%
8 | O=C(c1ccc(Cl)cc1)N1CCN(c2nnc(-c3ccc([N+](=O)[O-])s3)s2)CC1 | 2.29 |  |  |  | 24.1 µM | Activity [13]: 7.2%
9 | O=C(c1cccs1)N1CCN(c2nnc(-c3ccc([N+](=O)[O-])s3)s2)CC1 | 1.13 |  |  |  | 28.3 µM | Activity [14]: 8.7%
10 | MEGLUMINE ANTIMONATE |  |  |  |  |  | Activity [15]: 40.4%
11 | O=C(c1cccs1)N1CCN(c2nnc(-c3ccc([N+](=O)[O-])o3)s2)CC1 | 0.78 |  |  |  | 19.2 µM | Activity [16]: 2.4%
12 | O=C(c1cccc(Cl)c1)N1CCN(c2nnc(-c3ccc([N+](=O)[O-])s3)s2)CC1 | 2.29 |  |  |  | > 50 µM | Activity [17]: 5.5%
13 | O=C(c1ccccc1Cl)N1CCN(c2nnc(-c3ccc([N+](=O)[O-])o3)s2)CC1 | 1.95 | Active | Active | Active | 10.7 µM | Activity [18]: 8.7%
14 | O=C(c1ccc(Br)s1)N1CCN(c2nnc(-c3ccc([N+](=O)[O-])o3)s2)CC1 | 2.22 | Active | Active | Active | 13.1 µM | Activity [19]: 7.7%
15 | O=C(c1ccccc1Cl)N1CCN(c2nnc(-c3ccc([N+](=O)[O-])s3)s2)CC1 | 2.29 |  |  |  | 34.4 µM | Activity [20]: 6.1%
